From ChEMBL document CHEMBL5236609, “Optimization of 1,2,4-Triazole-3-thiones toward Broad-Spectrum Metallo-β-lactamase Inhibitors Showing Potent Synergistic Activity on VIM- and NDM-1-Producing Clinical Isolates” (J Med Chem, 2022)
Activity calls are given as the source filed them. The rule behind the calls is not given here.

Experiments:
Klebsiella pneumoniae [1] = assay: Antimicrobial activity against blaVIM-1-producing multidrug-resistant Klebsiella pneumoniae 7023 clinical isolate assessed as meropenem MIC using cation-adjusted Mueller-Hinton broth at 4 ug/ml by broth microdilution method (reference value: […] ug/ml); type: functional; settings: dose 4 µg/ml
Method in brief: (§1)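 Checkerboard broth microdilution in cation-supplemented Mueller–Hinton broth, inoculum 5×10^4 CFU/well, per CLSI. […] The average fractional inhibitory concentration index was computed from the checkerboard.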

Escherichia coli [2] = assay: Antimicrobial activity against blaNDM-1-producing multidrug-resistant Escherichia coli SI-004 clinical isolate assessed as meropenem MIC using cation-adjusted Mueller-Hinton broth at 2 ug/ml by broth microdilution method (reference value: 64 ug/ml); type: functional; settings: dose 2 µg/ml; method in brief: as §1
Klebsiella pneumoniae [3] = assay: Antimicrobial activity against blaVIM-4-producing multidrug-resistant Klebsiella pneumoniae VA-416/02 clinical isolate assessed as meropenem MIC using cation-adjusted Mueller-Hinton broth at 8 ug/ml by broth microdilution method (reference value: […] ug/ml); type: functional; settings: dose 8 µg/ml; method in brief: as §1
Bacteria [4] = assay: Inhibition of bacterial Metallo-beta-lactamase VIM-1 (unknown origin) at 100 uM relative to control
Method in brief: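 Reporter-substrate assay with purified MBL (1–70 nM final) in 50 mM HEPES pH 7.5 at 30 °C. […] Inhibitor 0.5–1000 μM final. Ki derived from the v0/vi vs [I] slope assuming competitive inhibition, or from a Dixon plot. Ki given when inhibition >70%, otherwise % inhibition at 100 μM. Triplicate.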

Klebsiella pneumoniae [5] = assay: Antimicrobial activity against blaVIM-1-producing multidrug-resistant Klebsiella pneumoniae 7023 clinical isolate assessed as meropenem MIC using cation-adjusted Mueller-Hinton broth at 0.5 ug/ml by broth microdilution method (reference value: […] ug/ml); type: functional; settings: dose 0.5 µg/ml; method in brief: as §1
Bacteria [6] = assay: Binding affinity to bacterial VIM-2 (unknown origin) assessed as association constant by isothermal calorimetric assay
Method in brief: (§2)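 ITC at 25 °C. VIM-2 at 19 μM in 10 mM HEPES-NaOH, 0.15 M NaCl, pH 7.5 with DMSO matched to 1%, titrated with compound at 200 μM: one 0.5 μL injection, then 19 × 2 μL at 150 s intervals. Buffer dilution heats subtracted. Nonlinear fit gives n, Ka and ΔH°; values regarded as apparent.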

Escherichia coli [7] = assay: Antimicrobial activity against blaNDM-1-producing multidrug-resistant Escherichia coli SI-004 clinical isolate assessed as meropenem MIC using cation-adjusted Mueller-Hinton broth at 4 ug/ml by broth microdilution method (reference value: 64 ug/ml); type: functional; settings: dose 4 µg/ml; method in brief: as §1
[8] = Binding affinity to bacterial VIM-2 (unknown origin) assessed as dissociation constant by isothermal calorimetric assay; parameters: species or system Bacteria; method in brief: as §2
Klebsiella pneumoniae [9] = assay: Antimicrobial activity against blaVIM-4-producing multidrug-resistant Klebsiella pneumoniae VA-416/02 clinical isolate assessed as meropenem MIC using cation-adjusted Mueller-Hinton broth at 32 ug/ml by broth microdilution method (reference value: […] ug/ml); type: functional; settings: dose 32 µg/ml; method in brief: as §1
Escherichia coli [10] = assay: Antimicrobial activity against blaNDM-1-producing multidrug-resistant Escherichia coli SI-004 clinical isolate assessed as meropenem MIC using cation-adjusted Mueller-Hinton broth at 0.5 ug/ml by broth microdilution method (reference value: 64 ug/ml); type: functional; settings: dose 0.5 µg/ml; method in brief: as §1
Escherichia coli [11] = assay: Antimicrobial activity against blaNDM-1-producing multidrug-resistant Escherichia coli SI-004 clinical isolate assessed as meropenem MIC using cation-adjusted Mueller-Hinton broth at 16 ug/ml by broth microdilution method (reference value: 64 ug/ml); type: functional; settings: dose 16 µg/ml; method in brief: as §1
Klebsiella pneumoniae [12] = assay: Antimicrobial activity against blaVIM-1-producing multidrug-resistant Klebsiella pneumoniae 7023 clinical isolate assessed as meropenem MIC using cation-adjusted Mueller-Hinton broth at 1 ug/ml by broth microdilution method (reference value: […] ug/ml); type: functional; settings: dose 1 µg/ml; method in brief: as §1
Klebsiella pneumoniae [13] = assay: Antimicrobial activity against blaVIM-1-producing multidrug-resistant Klebsiella pneumoniae 7023 clinical isolate assessed as meropenem MIC using cation-adjusted Mueller-Hinton broth at 16 ug/ml by broth microdilution method (reference value: […] ug/ml); type: functional; settings: dose 16 µg/ml; method in brief: as §1
Klebsiella pneumoniae [14] = assay: Antimicrobial activity against blaVIM-1-producing multidrug-resistant Klebsiella pneumoniae 7023 clinical isolate assessed as meropenem MIC using cation-adjusted Mueller-Hinton broth at 8 ug/ml by broth microdilution method (reference value: […] ug/ml); type: functional; settings: dose 8 µg/ml; method in brief: as §1
Klebsiella pneumoniae [15] = assay: Antimicrobial activity against blaVIM-4-producing multidrug-resistant Klebsiella pneumoniae VA-416/02 clinical isolate assessed as meropenem MIC using cation-adjusted Mueller-Hinton broth at 0.5 ug/ml by broth microdilution method (reference value: […] ug/ml); type: functional; settings: dose 0.5 µg/ml; method in brief: as §1
Klebsiella pneumoniae [16] = assay: Antimicrobial activity against blaVIM-4-producing multidrug-resistant Klebsiella pneumoniae VA-416/02 clinical isolate assessed as meropenem MIC using cation-adjusted Mueller-Hinton broth at 4 ug/ml by broth microdilution method (reference value: […] ug/ml); type: functional; settings: dose 4 µg/ml; method in brief: as §1
Escherichia coli [17] = assay: Antimicrobial activity against blaNDM-1-producing multidrug-resistant Escherichia coli SI-004 clinical isolate assessed as meropenem MIC using cation-adjusted Mueller-Hinton broth at 32 ug/ml by broth microdilution method (reference value: 64 ug/ml); type: functional; settings: dose 32 µg/ml; method in brief: as §1
Escherichia coli [18] = assay: Antimicrobial activity against blaNDM-1-producing multidrug-resistant Escherichia coli SI-004 clinical isolate assessed as meropenem MIC using cation-adjusted Mueller-Hinton broth at 1 ug/ml by broth microdilution method (reference value: 64 ug/ml); type: functional; settings: dose 1 µg/ml; method in brief: as §1
Bacteria [19] = assay: Binding affinity to bacterial VIM-2 (unknown origin) assessed as Gibbs free energy by isothermal calorimetric assay; method in brief: as §2
Bacteria [20] = assay: Inhibition of bacterial VIM-2 (unknown origin) assessed as Zn(II) content in protein at >5 uM by overnight equilibrium dialysis
Method in brief: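 VIM-2 or NDM-1 (3 μM final) in 50 mM HEPES pH 7.5 mixed with compound at 0–48 μM. Incubated 1 h on ice, then dialysed overnight at 4 °C against 50 mM HEPES pH 7.5. Zn(II) content measured by atomic absorption at 213.86 nm against a zinc standard curve. Each point averages three samples.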

Row | SMILES | MIC (Klebsiella pneumoniae [1]) [µg/mL] | MIC (Escherichia coli [2]) [µg/mL] | MIC (Klebsiella pneumoniae [3]) [µg/mL] | inhibition (Bacteria [4]) [%] | MIC (Klebsiella pneumoniae [5]) [µg/mL] | Ka (Bacteria [6]) | MIC (Escherichia coli [7]) [µg/mL] | Kd [8] [nM] | MIC (Klebsiella pneumoniae [9]) [µg/mL] | MIC (Escherichia coli [10]) [µg/mL] | MIC (Escherichia coli [11]) [µg/mL] | MIC (Klebsiella pneumoniae [12]) [µg/mL] | MIC (Klebsiella pneumoniae [13]) [µg/mL] | MIC (Klebsiella pneumoniae [14]) [µg/mL] | MIC (Klebsiella pneumoniae [15]) [µg/mL] | MIC (Klebsiella pneumoniae [16]) [µg/mL] | MIC (Escherichia coli [17]) [µg/mL] | MIC (Escherichia coli [18]) [µg/mL] | deltaG (Bacteria [19]) [kcal/mol] | inhibition (Bacteria [20])
1 | O=C(O)[C@H](CCCn1c(-c2ccccc2)n[nH]c1=S)N(Cc1c[nH]cn1)Cc1c[nH]cn1 | 2 | 64 | 1 | 57 | 16 | 1.4 10^6/M | 32 | 700 | 0.03 | 64 | 0.06 | 8 | 0.06 | 1 | 16 | 2 | 0.03 | 64 | -8.4 | –
2 | O=C(O)[C@H](CCCn1c(-c2ccccc2)n[nH]c1=S)N(Cc1ccccn1)Cc1ccccn1 | – | – | – | – | – | – | – | – | – | – | – | – | – | – | – | – | – | – | – | Active
